Laboratory results taken from ChEMBL document CHEMBL3259651, “Bis(4-hydroxy-2H-chromen-2-one): synthesis and effects on leukemic cell lines proliferation and NF-κB regulation” (Bioorg Med Chem, 2014).
Active and inactive are the calls of the source. The calls are words filed in the database; no cut-off is given here.

Legend:
[1] = biological target: T1, Nuclear factor NF-kappa-B complex (Homo sapiens) (UniProt Q00653+P19838+Q04206); assay: Inhibition of NF-kappaB transactivation in TNF-alpha-stimulated human K562 cells at 10 to 100 uM preincubated for 2 hrs followed by TNF-alpha challenge measured after 6 hrs by dual luciferase reporter gene assay; format: cell-based
T1 sequence (Q00653 whole entry, looked up, one chain of several): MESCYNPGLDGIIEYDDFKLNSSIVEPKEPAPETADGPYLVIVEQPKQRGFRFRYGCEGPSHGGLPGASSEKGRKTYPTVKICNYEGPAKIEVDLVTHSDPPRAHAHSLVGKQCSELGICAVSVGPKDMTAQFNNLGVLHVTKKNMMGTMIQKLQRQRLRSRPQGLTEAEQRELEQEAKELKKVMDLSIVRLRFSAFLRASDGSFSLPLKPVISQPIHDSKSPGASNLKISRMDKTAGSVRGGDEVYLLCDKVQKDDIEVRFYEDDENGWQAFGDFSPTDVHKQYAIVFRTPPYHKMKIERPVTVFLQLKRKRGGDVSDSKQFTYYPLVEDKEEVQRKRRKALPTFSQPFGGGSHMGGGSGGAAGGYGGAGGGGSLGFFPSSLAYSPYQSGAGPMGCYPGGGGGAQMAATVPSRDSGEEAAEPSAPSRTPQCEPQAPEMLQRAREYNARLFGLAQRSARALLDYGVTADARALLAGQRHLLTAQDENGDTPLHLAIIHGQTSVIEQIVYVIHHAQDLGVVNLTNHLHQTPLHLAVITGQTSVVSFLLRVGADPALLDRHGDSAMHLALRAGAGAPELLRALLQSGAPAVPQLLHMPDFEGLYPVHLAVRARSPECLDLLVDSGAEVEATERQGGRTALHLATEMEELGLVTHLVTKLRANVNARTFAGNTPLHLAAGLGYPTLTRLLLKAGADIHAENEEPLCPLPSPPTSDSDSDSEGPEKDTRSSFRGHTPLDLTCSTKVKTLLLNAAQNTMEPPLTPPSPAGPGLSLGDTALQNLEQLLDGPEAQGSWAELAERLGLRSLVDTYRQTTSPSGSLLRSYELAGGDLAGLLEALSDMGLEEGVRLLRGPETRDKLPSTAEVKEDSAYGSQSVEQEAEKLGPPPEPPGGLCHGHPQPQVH
T1 sequence (Q04206 whole entry, looked up, one chain of several): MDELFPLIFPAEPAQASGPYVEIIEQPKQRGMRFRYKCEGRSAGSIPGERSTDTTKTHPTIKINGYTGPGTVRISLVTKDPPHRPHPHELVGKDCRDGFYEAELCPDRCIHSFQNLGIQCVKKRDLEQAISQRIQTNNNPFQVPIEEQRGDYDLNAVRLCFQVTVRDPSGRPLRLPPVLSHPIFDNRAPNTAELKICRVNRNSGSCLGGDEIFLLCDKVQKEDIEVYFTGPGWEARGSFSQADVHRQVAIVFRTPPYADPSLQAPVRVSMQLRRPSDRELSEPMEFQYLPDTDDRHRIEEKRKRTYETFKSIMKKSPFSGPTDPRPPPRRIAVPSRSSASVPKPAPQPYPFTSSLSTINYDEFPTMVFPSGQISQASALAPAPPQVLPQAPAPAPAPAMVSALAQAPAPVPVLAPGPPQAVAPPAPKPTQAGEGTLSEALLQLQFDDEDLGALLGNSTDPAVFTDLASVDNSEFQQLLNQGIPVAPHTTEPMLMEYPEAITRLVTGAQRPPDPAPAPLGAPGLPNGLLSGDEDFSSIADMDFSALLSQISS
Outline: (§1)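 Cells co-transfected with 5 µg of a firefly luciferase reporter carrying five consensus NF-κB sites plus 5 µg of a Renilla TK control plasmid. 24 h later, compound for 2 h, then ± 20 ng/ml TNF-α for 6 h more. Firefly:Renilla ratio, TNF-α-only cells set to 100%. Three independent measurements in quadruplicate.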

K562 = assay: Cytotoxicity against human K562 cells assessed as growth inhibition at 10 to 100 uM after 24 to 72 hrs by trypan blue exclusion assay; format: functional, cell-based
Outline: (§2)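 Trypan blue counting of proliferation (cells/mL) and viability. Exponential-phase cells were seeded at 200,000 cells/mL in RPMI 1640 with 10% heat-inactivated FCS at 37 °C and 5% CO2. They were treated from 50 mM DMSO stocks against DMSO-matched controls and read at 24, 48 and 72 h (PBMCs at 24 and 48 h).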

PBMC = assay: Cytotoxicity against human PBMC assessed as effect on cell viability at >100 uM after 24 to 48 hrs by trypan blue exclusion assay; format: cell-based; outline: as §2
Jurkat [2] = assay: Cell cycle arrest in human Jurkat cells assessed as accumulation at G0/G1 phase at 50 uM at 8 hrs by propidium iodide staining-based flow cytometric analysis; format: functional
Outline: (§3)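 Cells in exponential phase at 200,000 cells/mL in RPMI 1640 with 10% heat-inactivated FCS, 37 °C, 5% CO2, treated from DMSO stocks alongside DMSO vehicle controls. Cell cycle distribution was analysed at time points between 8 and 72 h.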

[3] = biological target: T1, Nuclear factor NF-kappa-B complex (Homo sapiens); assay: Inhibition of NF-kappaB in human K562 cells assessed as reduction of TNF-alpha-induced ICAM1 mRNA expression preincubated for 2 hrs followed by TNF-alpha challenge measured after 6 hrs by qRT-PCR analysis; format: cell-based
Outline: (§4)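 K-562 cells given compound for 2 h, then cultured ± 20 ng/ml TNF-α for 6 h. Total RNA analysed by qRT-PCR with ICAM1- and CFLAR-specific primers, expressed as target/β-actin mRNA ratio; mean ± SD of 3 independent experiments.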

Jurkat [4] = assay: Cytotoxicity against human Jurkat cells assessed as growth inhibition at 50 uM after 24 to 72 hrs by trypan blue exclusion assay; format: functional, cell-based; outline: as §2
[5] = biological target: T2, Nuclear factor NF-kappa-B p105 subunit (Homo sapiens) (UniProt P19838); assay: Inhibition of NF-kappaB p50 subunit translocation from cytoplasm to nucleus in TNF-alpha-stimulated human Jurkat cells at 40 uM preincubated for 2 hrs followed by TNF-alpha challenge measured after 2 to 90 mins by Western blot analysis; format: cell-based
T2 sequence (whole entry): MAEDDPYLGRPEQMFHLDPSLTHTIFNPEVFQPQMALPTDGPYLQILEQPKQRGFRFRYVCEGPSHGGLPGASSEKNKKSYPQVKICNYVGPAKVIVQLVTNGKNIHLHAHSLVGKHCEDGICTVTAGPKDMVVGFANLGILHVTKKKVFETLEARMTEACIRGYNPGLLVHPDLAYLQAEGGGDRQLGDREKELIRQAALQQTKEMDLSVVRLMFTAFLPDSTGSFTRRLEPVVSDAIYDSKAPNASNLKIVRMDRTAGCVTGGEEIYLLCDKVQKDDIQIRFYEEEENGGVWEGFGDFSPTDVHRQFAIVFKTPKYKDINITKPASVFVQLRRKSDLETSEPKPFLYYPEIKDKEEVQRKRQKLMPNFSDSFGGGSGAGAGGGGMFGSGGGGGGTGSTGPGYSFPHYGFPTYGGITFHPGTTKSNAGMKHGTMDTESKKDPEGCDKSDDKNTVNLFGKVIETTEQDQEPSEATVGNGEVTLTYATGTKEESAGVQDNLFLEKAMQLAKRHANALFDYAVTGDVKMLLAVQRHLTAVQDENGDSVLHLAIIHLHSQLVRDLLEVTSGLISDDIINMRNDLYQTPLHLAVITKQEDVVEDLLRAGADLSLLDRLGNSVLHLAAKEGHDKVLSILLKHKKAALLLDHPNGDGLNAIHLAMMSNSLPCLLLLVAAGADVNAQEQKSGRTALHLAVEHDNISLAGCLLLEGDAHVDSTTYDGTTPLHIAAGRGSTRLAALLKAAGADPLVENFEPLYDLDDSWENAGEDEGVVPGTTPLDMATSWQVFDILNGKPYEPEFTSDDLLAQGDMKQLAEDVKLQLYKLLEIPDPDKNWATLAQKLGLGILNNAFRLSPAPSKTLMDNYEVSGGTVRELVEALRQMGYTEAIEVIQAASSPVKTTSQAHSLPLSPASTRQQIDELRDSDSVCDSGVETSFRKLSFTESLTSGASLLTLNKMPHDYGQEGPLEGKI
Outline: (§5)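 JURKAT cells pretreated 2 h with 40 µM compound, then ± 20 ng/ml TNF-α for the indicated times. Cytoplasmic and nuclear fractions immunoblotted; loading and fraction purity checked with lamin B and α-tubulin. Blots representative of three independent experiments.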

[6] = biological target: T1, Nuclear factor NF-kappa-B complex (Homo sapiens); assay: Inhibition of NF-kappaB in human K562 cells assessed as reduction of TNF-alpha-induced CFLAR mRNA expression preincubated for 2 hrs followed by TNF-alpha challenge measured after 6 hrs by qRT-PCR analysis; format: cell-based; outline: as §4
[7] = Cell cycle arrest in human […] cells assessed as accumulation at G0/G1 phase at 25 uM measured at 24 hrs by propidium iodide staining-based flow cytometric analysis; format: functional; outline: as §3
[8] = biological target: Transcription factor p65 (Homo sapiens) (UniProt Q04206); assay: Inhibition of NF-kappaB p65 subunit translocation from cytoplasm to nucleus in TNF-alpha-stimulated human Jurkat cells at 40 uM preincubated for 2 hrs followed by TNF-alpha challenge measured after 2 to 90 mins by Western blot analysis; format: cell-based; outline: as §5
Chain of Transcription factor p65 (Homo sapiens) (Q04206 whole entry): as the sequence (Q04206 whole entry, looked up, one chain of several) above

Jurkat [9] = assay: Cytotoxicity against human Jurkat cells assessed as reduction of cell viability at 50 uM after 24 hrs by trypan blue exclusion assay; format: functional, cell-based; outline: as §2
[10] = biological target: T3, NF-kappa-B inhibitor alpha (Homo sapiens) (UniProt P25963); assay: Inhibition of IkappaB-alpha degradation in TNF-alpha-stimulated human Jurkat cells at 40 uM preincubated for 2 hrs followed by TNF-alpha challenge measured after 2 to 90 mins by Western blot analysis; format: cell-based; outline: as §5
T3 sequence (whole entry): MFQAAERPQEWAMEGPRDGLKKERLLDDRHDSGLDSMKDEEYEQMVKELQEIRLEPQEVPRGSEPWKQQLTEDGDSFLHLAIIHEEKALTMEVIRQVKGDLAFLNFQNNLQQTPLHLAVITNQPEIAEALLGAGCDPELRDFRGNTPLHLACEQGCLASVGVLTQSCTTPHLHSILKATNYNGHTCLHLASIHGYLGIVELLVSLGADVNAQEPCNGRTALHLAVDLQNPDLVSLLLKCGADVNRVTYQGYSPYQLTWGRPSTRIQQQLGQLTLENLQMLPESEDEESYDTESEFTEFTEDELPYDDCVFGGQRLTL

[11] = biological target: T1, Nuclear factor NF-kappa-B complex (Homo sapiens); assay: Inhibition of NF-kappaB transactivation in TNF-alpha-stimulated human Jurkat cells preincubated for 2 hrs followed by TNF-alpha challenge measured after 6 hrs by dual luciferase reporter gene assay; format: cell-based; outline: as §1
Jurkat [12] = assay: Cytotoxicity against human Jurkat cells assessed as growth inhibition at 25 uM after 24 hrs by trypan blue exclusion assay; format: functional, cell-based; outline: as §2
K652 = assay: Cytotoxicity against human […] cells assessed as growth inhibition at 25 uM after 24 hrs by trypan blue exclusion assay; format: functional, cell-based; outline: as §2
Jurkat [13] = assay: Cytotoxicity against human Jurkat cells assessed as growth inhibition at 10 uM after 48 hrs by trypan blue exclusion assay; format: functional, cell-based; outline: as §2
[14] = biological target: T1, Nuclear factor NF-kappa-B complex (Homo sapiens); assay: Inhibition of NF-kappaB transactivation in TNF-alpha-stimulated human K562 cells preincubated for 2 hrs followed by TNF-alpha challenge measured after 6 hrs by dual luciferase reporter gene assay; format: cell-based; outline: as §1

SMILES | inhibition [1] | growth inhibition (GI) (K562) | Activity (PBMC) | Activity (Jurkat [2]) | inhibition [3] | growth inhibition (GI) (Jurkat [4]) | inhibition [5] | inhibition [6] | Activity [7] | inhibition [8] | Activity (Jurkat [9]) | inhibition [10] | inhibition [11] | growth inhibition (GI) (Jurkat [12]) | growth inhibition (GI) (K652) | growth inhibition (GI) (Jurkat [13]) | inhibition [14]
CCC(=O)c1ccccc1O | inactive | inactive |  |  |  |  |  |  |  |  |  |  |  |  |  |  | 
O=C(CC(c1c(O)c2ccccc2oc1=O)c1c(O)c2ccccc2oc1=O)c1ccccc1O |  |  | Non-toxic | Active | Dose-dependent effect | Active | Active | Dose-dependent effect | Active | Active | Active | Active | Dose-dependent effect | Active | Active | Active | Dose-dependent effect
O=c1cc(O)c2ccccc2o1 | inactive | inactive |  |  |  |  |  |  |  |  |  |  |  |  |  |  | 
